In ChEMBL document CHEMBL1126084, “2-Acetylpyridine thiocarbonohydrazones. Potent inactivators of herpes simplex virus ribonucleotide reductase” (J Med Chem, 1992):

Key:
[1] = Partition coefficient (logD5.2) (octanol/pH 5.2 acetate buffer); assay type: physicochemical
[2] = test system: Human alphaherpesvirus 1; assay: Inhibition of HSV-1 ribonucleotide reductase; design: concentration or dose not given beside the values; conditions: concentration not given here
Method in brief: (§1)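 Partially purified HSV-1 ribonucleotide reductase, assayed by reduction of purified [14C]CDP in 200 mM Hepes Na+ pH 7.7, 10 mM dithiothreitol, 2 μM CDP (500 Ci/mol, 3–4 × Km), with and without 5 μM inhibitor unless otherwise indicated. First-order kinact (per hour) and v0 of decelerating product time courses come from iterative nonlinear least squares. kinact is the net increase over the uninhibited control, and % inhibition refers to v0.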

[3] = test system: Human alphaherpesvirus 1; assay: Inhibitory index against HSV-1 ribonucleotide reductase
Method in brief: (§2)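 Index per eq 1 combines kinact and percent inhibition of initial velocity from reductase reactions ±5 μM inhibitor (unless otherwise indicated). 0.99 is subtracted from the calculated ratio, so a non-inhibiting, non-inactivating compound scores zero. HSV-1 and human enzymes were assayed under their respective conditions.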

[4] = test system: Human alphaherpesvirus 1; assay: Inactivation of HSV-1 ribonucleotide reductase at rate constant K inact; method in brief: as §1
[5] = target: T1, Ribonucleoside-diphosphate reductase RR1 (Homo sapiens) (UniProt P23921+Q7LG56+P31350); assay: Inhibition of human ribonucleotide reductase; assay type: protein-complex assay; design: concentration or dose not given beside the values; conditions: concentration not given here
Method in brief: (§3)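 The ATP contributed about 3 μM iron, keeping inhibitors iron-complexed. Reactions ran ±5 μM inhibitor unless otherwise indicated. kinact (per hour, net over the control) and v0 came from iterative nonlinear least-squares fits of decelerating time courses.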

[6] = target: T1, Ribonucleoside-diphosphate reductase RR1 (Homo sapiens); assay: Inhibitory index against human ribonucleotide reductase; assay type: protein-complex assay; method in brief: as §2
[7] = target: T1, Ribonucleoside-diphosphate reductase RR1 (Homo sapiens); assay: Inactivation of human ribonucleotide reductase at rate constant K inact; assay type: protein-complex assay; method in brief: as §3
[8] = target: T1, Ribonucleoside-diphosphate reductase RR1 (Homo sapiens); assay: Apparent enzyme activity measured as the ratio of HSV-1 and human enzyme inhibition induces; assay type: functional; conditions: Human alphaherpesvirus 1
Method in brief: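 Apparent selectivity is the ratio of HSV-1 to human inhibition indices, each from eq 1 at 5 μM inhibitor or at the indicated concentration for each enzyme.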

[9] = pKa value of the compound; assay type: physicochemical
Method in brief: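 Protonation and anion-generation pKa values were determined spectrophotometrically.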

Structure (SMILES)	logD [1]	inhibition [2] [%]	Inhibitory index [3]	kinact [4] [h⁻¹]	inhibition [5] [%]	Inhibitory index [6]	kinact [7] [h⁻¹]	Apparent selectivity (HSV-1/human inhibition index ratio) [8]	pKa [9]
C/C(=N\N/C(S)=N/N=C(\S)N(C)C)c1ccccn1	1.25	39	14	8	8	4.4	4	3	–
C/C(=N\N=C(/S)N/N=C(\S)Nc1ccccc1Cl)c1ccccn1	2.67	0	27	27	57	1.3	0	21	3.94
